The record followed here is ChEMBL document CHEMBL4229560, “Increasing C-Terminal Hydrophobicity Improves the Cell Permeability and Antiproliferative Activity of PACE4 Inhibitors against Prostate Cancer Cell Lines” (J Med Chem, 2018).

The term half-life denotes the time in which the quantity being followed falls by half. The IC50 is the midpoint of a concentration-inhibition curve. As a reminder, the Ki is the dissociation constant of the complex between target and ligand, obtained from inhibition or displacement.

For series [1], the system named is DU-145. As to the kind of experiment: Cytotoxicity against human DU145 cells assessed as effect on live cells >10 uM after 1.5 hrs by propidium iodide-staining based FACS analysis. In kind it is cell-based. The following applies: du-145, 1.5 h. The method, boiled down: (§1)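 DU145 cells (200 000 per well) exposed to peptides in serum-free medium for 1.5 h at 1, 10, 50 and 100 µM, or 1, 10, 15, 20, 30, 50, 100 µM for the dose-response set. Cells trypsinized, washed, resuspended in PBS, PI added (final 10 µg/mL), fluorescence read by flow cytometry; IC50(PI) from the dose-response curve; at least two independent experiments.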

Series [2] is filed under the species Homo sapiens. Kind of series: Selectivity ratio of Ki for recombinant human furin to Ki for recombinant human PACE4. The method, boiled down:
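Ki values came from human recombinant enzymes expressed in S2 insect cells. Furin was assayed in 100 mM HEPES pH 7.5, 1 mM CaCl2, 1 mM β-mercaptoethanol and 1.8 g/L BSA. PACE4 was assayed in 20 mM Bis-Tris pH 6.5, 1 mM CaCl2 and 1.8 g/L BSA. Substrate was pERTKR-AMC at 100 µM, with inhibitor at 0–10 µM. Fluorescence (ex 370/em 460 nm) was read for 1 h, and Ki derived by Cheng-Prusoff.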

Series [3] in a line: Half life in human plasma by ion chromatogram-based analysis. It is filed as ADME, cell-free. The method, boiled down: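 Peptide at 50 µM was incubated at 37 °C in human serum from male AB plasma. At each time point, plasma was precipitated with MeOH containing Fmoc-Leu-OH internal standard, centrifuged and filtered. Samples were analysed by UPLC-MS. The peptide/standard ratio of total ion chromatogram peak area was expressed relative to 0 h.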

The test system of series [4] is LNCaP. As to the kind of experiment: Antiproliferative activity against human LNCAP cells after 72 hrs by MTT assay. In kind it is functional, cell-based. The method, boiled down: (§2)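 MTT assay run 72 h. Seeding was ~1500 cells/well for DU145 and ~2500 cells/well for LNCaP, in RPMI 1640 with 5% FBS (DU145) or 10% FBS (LNCaP). Medium was changed after 24 h, then inhibitor added at 1–300 µM or 1–150 µM. MTT was added at 1 g/L final for 4 h and formazan dissolved in 2-propanol/HCl. Readings were relative to vehicle (water, 0.1% DMSO). IC50 was from at least two independent experiments.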
For orientation: Tetrazolium dyes change colour on reduction, which living cells bring about.

Series [5] concerns the target T1, Proprotein convertase subtilisin/kexin type 6 (Homo sapiens, UniProt P29122).
T1 sequence (P29122 whole entry): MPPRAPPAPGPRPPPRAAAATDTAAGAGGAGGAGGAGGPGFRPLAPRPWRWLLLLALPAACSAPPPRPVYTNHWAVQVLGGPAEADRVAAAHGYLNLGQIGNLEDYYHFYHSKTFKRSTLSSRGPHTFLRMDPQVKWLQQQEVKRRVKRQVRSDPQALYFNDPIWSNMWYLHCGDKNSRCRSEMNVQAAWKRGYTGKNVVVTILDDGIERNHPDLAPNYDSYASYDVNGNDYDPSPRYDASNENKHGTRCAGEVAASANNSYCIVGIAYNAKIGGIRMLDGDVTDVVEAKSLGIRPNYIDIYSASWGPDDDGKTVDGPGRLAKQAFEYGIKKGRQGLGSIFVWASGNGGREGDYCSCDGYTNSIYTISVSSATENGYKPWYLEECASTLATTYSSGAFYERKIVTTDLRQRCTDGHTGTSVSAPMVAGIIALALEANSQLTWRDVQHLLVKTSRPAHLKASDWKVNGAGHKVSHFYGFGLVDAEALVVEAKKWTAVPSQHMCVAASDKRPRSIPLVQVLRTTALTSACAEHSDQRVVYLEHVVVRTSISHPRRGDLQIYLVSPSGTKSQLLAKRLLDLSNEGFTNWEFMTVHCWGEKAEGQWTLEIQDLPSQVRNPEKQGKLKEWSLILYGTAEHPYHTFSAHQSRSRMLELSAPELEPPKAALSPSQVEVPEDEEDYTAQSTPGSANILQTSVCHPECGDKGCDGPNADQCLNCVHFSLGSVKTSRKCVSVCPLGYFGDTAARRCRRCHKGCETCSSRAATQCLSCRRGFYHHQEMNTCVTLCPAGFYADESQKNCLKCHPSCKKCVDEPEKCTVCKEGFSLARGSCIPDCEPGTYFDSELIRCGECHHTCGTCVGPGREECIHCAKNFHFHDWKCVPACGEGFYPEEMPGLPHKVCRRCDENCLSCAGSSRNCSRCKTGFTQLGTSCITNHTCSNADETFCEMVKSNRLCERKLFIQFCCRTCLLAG
Kind of series: Inhibition of recombinant human PACE4 expressed in S2 insect cells using pyroGlu-Arg-Thr-Lys-Arg-AMC peptide as substrate after 1 hr by spectrofluorometry. The method, boiled down:
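Human recombinant PACE4 made in S2 insect cells and purified. Assay buffer 20 mM Bis-Tris pH 6.5, 1 mM CaCl2, 1.8 g/L BSA. Substrate 100 µM per well, inhibitors 0–10 µM, 2 units enzyme. Fluorescence (ex 370/em 460 nm) followed in real time for 1 h. Ki from IC50 by Cheng–Prusoff; duplicate or triplicate.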

Series [6] relates to DU-145. As to the kind of experiment: Antiproliferative activity against human DU145 cells after 72 hrs by MTT assay. It is filed as functional, cell-based. The conditions noted are these: DU-145, 72 h. The method, boiled down:
as §2

In series [7] the target is Furin (Homo sapiens, UniProt P09958). Kind of series: Inhibition of recombinant human furin expressed in S2 insect cells using pyroGlu-Arg-Thr-Lys-Arg-AMC peptide as substrate after 1 hr by spectrofluorometry. The method, boiled down: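 Furin was human recombinant from S2 insect cells, purified. Buffer 100 mM HEPES pH 7.5, 1 mM CaCl2, 1 mM β-mercaptoethanol, 1.8 g/L BSA. Substrate 100 µM per well, inhibitors 0–10 µM, 2 units enzyme. Real-time fluorescence (ex 370/em 460 nm) over 1 h. Ki by Cheng–Prusoff; duplicate or triplicate.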
Furin, sequence (P09958 whole entry): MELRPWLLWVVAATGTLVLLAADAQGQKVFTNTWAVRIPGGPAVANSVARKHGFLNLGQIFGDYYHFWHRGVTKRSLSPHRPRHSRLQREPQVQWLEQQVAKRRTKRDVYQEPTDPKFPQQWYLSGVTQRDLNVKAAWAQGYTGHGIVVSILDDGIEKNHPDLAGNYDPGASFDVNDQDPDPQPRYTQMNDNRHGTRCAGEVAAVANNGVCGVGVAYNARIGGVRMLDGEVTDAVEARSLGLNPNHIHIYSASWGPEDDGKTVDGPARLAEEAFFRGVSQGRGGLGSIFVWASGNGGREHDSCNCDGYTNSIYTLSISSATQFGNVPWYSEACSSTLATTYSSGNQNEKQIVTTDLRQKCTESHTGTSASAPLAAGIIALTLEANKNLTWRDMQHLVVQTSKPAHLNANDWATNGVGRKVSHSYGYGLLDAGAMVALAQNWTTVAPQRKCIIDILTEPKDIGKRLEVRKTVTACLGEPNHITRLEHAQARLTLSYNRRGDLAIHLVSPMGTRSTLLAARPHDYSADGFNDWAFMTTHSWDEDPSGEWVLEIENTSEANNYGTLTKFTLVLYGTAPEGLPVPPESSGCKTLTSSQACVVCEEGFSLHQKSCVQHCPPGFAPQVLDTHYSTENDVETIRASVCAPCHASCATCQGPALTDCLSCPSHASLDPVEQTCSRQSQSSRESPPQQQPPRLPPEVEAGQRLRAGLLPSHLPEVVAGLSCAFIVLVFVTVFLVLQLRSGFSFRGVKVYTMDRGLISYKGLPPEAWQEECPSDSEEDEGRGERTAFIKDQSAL

Series [8] has as its system LNCaP. Kind of series: Antitumor activity against human LNCAP cells xenografted in nu mouse assessed as reduction in tumor volume at 2 mg/kg/day, iv administered at 24 hr intervals. In kind it is functional. More on the design: scale not given: the % may be the effect or the level left. (Xenograft models place foreign cells or tissue in a host animal.)
Series [9] in a line: Acute toxicity in iv dosed CD1 mouse measured within 5 mins post dose. It is filed as organism-based. The conditions noted are these: in vivo. The method, boiled down: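 Healthy CD1 mice received a single intravenous dose, given at various dose levels, to locate the toxicity threshold as a maximum tolerated dose (MTD).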
Series [10] concerns LNCaP. As to the kind of experiment: Antitumor activity against human LNCAP cells xenografted in nu mouse assessed as reduction in serum prostate-specific antigen levels at 2 mg/kg/day, iv administered at 24 hr intervals. In kind it is functional. Further details: scale not given: the % may be the effect or the level left.
Series [11] relates to LNCaP. As to the kind of experiment: Antiproliferative activity against human LNCAP cells up to 300 uM after 72 hrs by MTT assay relative to control. It is filed as functional. The method, boiled down: as §2
Series [12] deals with DU-145. Kind of series: Cytotoxicity against human DU145 cells assessed as effect on live cells up to 100 uM after 1.5 hrs by propidium iodide-staining based FACS analysis. The conditions noted are these: du-145, 1.5 h. In kind it is cell-based. The method, boiled down:
as §1
In general terms: Flow cytometry measures light scatter and fluorescence of single cells or particles in a stream.

Where a SMILES comes first, the peptide text is derived from it. [ ]: non-standard residue; d: D form. The star is where a group is joined. NH(4-amidinobenzyl) = N=C(N)c1ccc(CN*)cc1 Where only a bound is given, the exact number is not on record here.

As to `CC(=O)N[C@H](CC(C)C)C(=O)N[C@@H](CC(C)C)C(=O)N[C@@H](CC(C)C)C(=O)N[C@@H](CC(C)C)C(=O)N[C@@H](CCCNC(=N)N)C(=O)N[C@H](C(=O)N[C@@H](CCCCN)C(=O)N[C@@H](CCCNC(=N)N)C(=O)NCCc1c[nH]c2ccccc12)C(C)C`, the Activity result in series [1] is “Toxic”. Besides, in series [2], the Ratio Ki is 4. The half-life in series [3] is 0.8 h. The IC50 in series [4] turned out to be 18 µM; in series [6], 14 µM. The Ki in series [5] stood at 0.07 µM; in [7] it was 0.28 µM.
On to `CC(=O)N[C@H](CC(C)C)C(=O)N[C@@H](CC(C)C)C(=O)N[C@@H](CC(C)C)C(=O)N[C@@H](CC(C)C)C(=O)N[C@@H](CCCNC(=N)N)C(=O)N[C@H](C(=O)N[C@@H](CCCCN)C(=O)NCc1ccc(C(=N)N)cc1)C(C)C` (Ac-[dL]LLLRVK-{NH(4-amidinobenzyl)}), for which, in series [2], the Ratio Ki was 2. The compound further had a half-life in [3] of 1.7 h. Besides, the figures for the Activity in series [8] and in series [10] were 60% and 47%, respectively. Also, the IC50 in series [4] came out at 45 µM. Moreover, the MTD at 5 min in series [9] is 10 mg/kg.
Ac-LLLLRVKRR-NH2: the Ratio Ki in series [2] worked out at 16. In addition, the Activity is recorded as under 50% in [11] and “Non-Toxic” in series [12]. In addition, the Ki in [5] was 0.16 µM; in series [7], 2.5 µM. This compound gave an IC50 in series [6] of 71 µM.
As to Ac-LLLLRVKRW-NH2, the Activity result in [1] was “Toxic”. For the same compound, in series [2], the Ratio Ki amounted to 4. Also, the IC50 came out at 31 µM in [4] and 25 µM in series [6]. Besides, the values for the Ki in series [5] and in [7] were 0.029 µM and 0.11 µM, respectively.
